Measurements from different studies.
Protocols differ between the studies behind these lines.
Target: Serine/threonine-protein kinase ICK (CILK1, Homo sapiens, UniProt Q9UPZ9)
Residues used in one study (Q9UPZ9 1-632): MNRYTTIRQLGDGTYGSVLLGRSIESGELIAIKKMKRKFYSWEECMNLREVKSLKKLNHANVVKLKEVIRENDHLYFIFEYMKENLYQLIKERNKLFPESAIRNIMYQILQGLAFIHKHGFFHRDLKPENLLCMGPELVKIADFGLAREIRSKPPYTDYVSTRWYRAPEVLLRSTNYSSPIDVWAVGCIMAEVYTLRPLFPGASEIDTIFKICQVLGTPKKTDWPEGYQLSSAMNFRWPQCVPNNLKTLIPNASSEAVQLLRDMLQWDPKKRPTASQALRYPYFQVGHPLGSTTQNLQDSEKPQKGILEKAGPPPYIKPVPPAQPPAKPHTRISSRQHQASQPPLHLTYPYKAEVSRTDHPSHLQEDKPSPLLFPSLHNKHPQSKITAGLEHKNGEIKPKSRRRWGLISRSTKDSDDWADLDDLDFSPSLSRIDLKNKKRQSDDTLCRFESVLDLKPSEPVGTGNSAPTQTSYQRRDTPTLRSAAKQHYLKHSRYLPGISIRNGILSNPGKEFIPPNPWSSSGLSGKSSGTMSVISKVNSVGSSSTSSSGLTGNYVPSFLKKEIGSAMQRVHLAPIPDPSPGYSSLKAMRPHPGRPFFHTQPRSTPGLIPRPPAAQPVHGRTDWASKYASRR

SMILES	read-out	technique	concentration	remaining binding
CC1CCCN1c1nccc(-c2cnn3ncccc23)n1 (stereo not drawn)	binding		1 µM	100%
O=C(c1ccc(Nc2ncc(Cl)c(-c3cc4ccccc4s3)n2)cc1)N1CCC(N2CCCC2)CC1	binding	competition with immobilised ligand	1 µM	57%
Nc1ncc2c(n1)-c1c([nH]c3ccc(C#CC4CC4)cc13)CCCC2	binding	competition with immobilised ligand	1 µM	98%
CN(C)c1nccc(-c2cnn3ncccc23)n1	binding		1 µM	91%
COc1cnc(Nc2cccc(S(N)(=O)=O)c2)nc1N1CCN(c2ccccc2)C(=O)C1	binding	competition with immobilised ligand	1 µM	75%
FC(F)(F)Oc1cccc(-c2cnc3ccc(-c4ccncc4)nn23)c1	cell-free assay	competition with immobilised ligand	5 µM	4.5%
C[C@H]1CCN(c2nccc(-c3cnn4ncccc34)n2)C1	binding		1 µM	64%
CNCc1ccccc1-c1csc([C@H](C)Nc2nc(C)nc3cc(OC)c(OC)cc23)c1	cell-free assay	competition with immobilised ligand	1 µM	86%
O=C(NCCCN1CCOCC1)c1ccc(Nc2ncc(Cl)c(-c3ccc(Cl)s3)n2)cc1	binding	competition with immobilised ligand	1 µM	62%
O=C(NCC1CCOCC1)c1n[nH]cc1NC(=O)c1c(F)cccc1F	binding	competition with immobilised ligand	1 µM	5.7%
c1cnn2ncc(-c3ccnc(N4CCC45COC5)n3)c2c1	binding		1 µM	69%
C[C@@]1(Cc2ccc(C#N)cc2)C(=O)N(c2cc(Cl)cc(Cl)c2)c2ncc(C(=O)NC3(c4nc(C5CCC5)no4)CC3)n21	cell-free assay	competition with immobilised ligand	1 µM	100%
O=C(c1ccc(Nc2ncc(Cl)c(-c3ccc(Cl)s3)n2)cc1)N1CCC(N2CCCC2)CC1	binding	competition with immobilised ligand	1 µM	32%
CN(C)C(=O)Cn1cc(-c2nc([C@@](C)(c3ccc(-c4cnc(N)nc4)cc3)C3CC3)no2)cn1	binding	competition with immobilised ligand	1 µM	100%
CCN1CCN(Cc2ccc(C(=O)Nc3ccc(C)c(Oc4ccc5c(c4)CC(=O)N5)c3)cc2C(F)(F)F)CC1	binding	competition with immobilised ligand	1 µM	100%
Nc1cnc(N2CCc3cc(S(=O)(=O)Nc4c(F)cc(Cl)cc4F)cc(N4CCCC4=O)c32)nc1	cell-free assay	competition with immobilised ligand	1 µM	80%
CN(c1nccc(-c2cnn3ncccc23)n1)C1CC1	binding		1 µM	100%
Cc1c(NC(=O)c2cc(C(N)=O)nc3cc(F)ccc23)c(C(F)(F)F)nn1Cc1ccc(C(C)(C)C)cc1	cell-free assay	competition with immobilised ligand	1 µM	61%
CN(C)c1nccc(-c2cnc3ncccn23)n1	binding		1 µM	81%
O=C(Nc1cccnn1)N1CCC(=Cc2cccc(Oc3ccc(C(F)(F)F)cn3)c2)CC1	cell-free assay	competition with immobilised ligand	1 µM	91%
COc1ncc2cc3ccccc3nc2c1C#N	binding	competition with immobilised ligand	5 µM	90%
